Laboratory results reported in ChEMBL document CHEMBL1138152, “Design and synthesis of novel hydrazide-linked bifunctional peptides as delta/mu opioid receptor agonists and CCK-1/CCK-2 receptor antagonists” (J Med Chem, 2006).

What was measured:
[1] = biological target: T1, Delta-type opioid receptor (Homo sapiens, UniProt P41143); test: Inhibition of [35S]GTP-gamma-S binding to human delta opioid receptor expressed in CHO cells; assay type: functional, cell-based
Method in brief: (§1)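 CHO-expressed receptor membranes (10 µg) in 50 mM HEPES pH 7.4 with EDTA, 5 mM MgCl2, 30 µM GDP, DTT, 100 mM NaCl, PMSF, BSA and 0.1 nM [35S]GTPγS. Test drug at various concentrations, duplicate or triplicate, 90 min at 30 °C. Nonspecific binding with 10 µM GTPγS.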

[2] = biological target: T2, Cholecystokinin receptor (Homo sapiens) (UniProt P32239+P32238); test: Agonist activity at CCK receptor of guinea pig ileum at 1 uM; assay type: functional, tissue-based; settings: Cavia porcellus, target entry is the homologue from another species
Method in brief: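 Guinea pig ileum LMMP strips (male Hartley), 20-mL baths, 1 g tension, oxygenated Krebs bicarbonate buffer, 37 °C. Tissue first challenged with 67 mM KCl to set maximal contraction. Test compound added to the bath; agonist activity taken as contraction height as a percentage of the maximal KCl contraction (A50).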

[3] = biological target: Mu-type opioid receptor (Rattus norvegicus) (UniProt P33535); test: (§2) Inhibition of [35S]GTP-gamma-S binding to rat mu opioid receptor expressed in CHO cells; assay type: functional, cell-based; method in brief: as §1
[4] = biological target: T2, Cholecystokinin receptor (Homo sapiens); test: Antagonist activity at CCK receptor by inhibition of CCK8-induced muscle contraction in unstimulated GPI/LMMP; assay type: functional; settings: Cavia porcellus; target entry is the homologue from another species
Method in brief: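 Male Hartley guinea pig ileum LMMP strips, 1 g tension, oxygenated Krebs bicarbonate buffer, 37 °C; 67 mM KCl sets maximal contractility. Initial noncumulative CCK-8 dose-response curve built. Test compound added without electrical stimulation; 3 min later the CCK-8 curve was rebuilt at an antagonist dose giving about a 3-fold rightward shift. Ke is the antagonist concentration halving CCK-8 activity.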

[5] = biological target: T3, Mu-type opioid receptor (Rattus norvegicus, UniProt P33535); test: Displacement of [3H]DAMGO from rat mu opioid receptor expressed in HN9.10 cells; assay type: cell-based
Method in brief: (§3)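 Membranes (50 µg) from HN9.10 neuroblastoma cells stably expressing rat MOR or human DOR. Buffer was 50 mM Tris pH 7.4 with bacitracin, bestatin, captopril, PMSF and 1 mg/mL BSA. Radioligand was [3H]DAMGO (MOR) or [3H]DPDPE (DOR), each 1.0 nM, with 10 test concentrations. Incubated 3 h at 25 °C, in duplicate. Nonspecific binding with 10 µM naloxone. Filtration, then scintillation counting.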

[6] = biological target: T4, Cholecystokinin receptor type A (Homo sapiens, UniProt P32238); test: Displacement of [125I]CCK8 from human CCK1 receptor expressed in HEK293 cells; assay type: cell-based
T4 sequence (P32238 whole entry): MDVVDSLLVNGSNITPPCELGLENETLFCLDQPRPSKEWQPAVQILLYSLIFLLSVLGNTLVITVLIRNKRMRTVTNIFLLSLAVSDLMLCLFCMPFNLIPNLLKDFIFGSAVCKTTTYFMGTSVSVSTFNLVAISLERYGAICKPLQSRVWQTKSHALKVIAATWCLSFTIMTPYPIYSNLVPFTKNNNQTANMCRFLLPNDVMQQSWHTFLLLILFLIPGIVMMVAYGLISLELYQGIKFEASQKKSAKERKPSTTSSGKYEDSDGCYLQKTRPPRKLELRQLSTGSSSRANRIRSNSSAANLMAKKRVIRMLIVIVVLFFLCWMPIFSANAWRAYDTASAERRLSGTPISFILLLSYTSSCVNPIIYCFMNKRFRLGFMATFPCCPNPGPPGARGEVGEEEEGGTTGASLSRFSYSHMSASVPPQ

[7] = biological target: T3, Mu-type opioid receptor; test: as §2; assay type: functional, cell-based; method in brief: as §1
[8] = biological target: Delta-type opioid receptor (Mus musculus, UniProt P32300); test: Agonist activity at delta opioid receptor by inhibition of muscle contraction in electrically stimulated isolated mouse vas deferens; assay type: functional, tissue-based
Method in brief: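 Male ICR mouse vasa deferentia in 20-mL baths, 0.5 g tension, oxygenated Mg-free Krebs at 37 °C; field stimulation 0.1 Hz, 2.0 ms single pulses, supramaximal voltage. Tissue integrity checked with DPDPE (10 nM). Compound added cumulatively until maximal inhibition. Inhibition taken as mean contraction height for 1 min before dosing versus height 3 min after. IC50 from Hill-equation fit by nonlinear least squares.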

[9] = biological target: T5, Gastrin/cholecystokinin type B receptor (Homo sapiens, UniProt P32239); test: Displacement of [125I]CCK8 from human CCK2 receptor expressed in HEK293 cells; assay type: cell-based
T5 sequence (P32239 whole entry): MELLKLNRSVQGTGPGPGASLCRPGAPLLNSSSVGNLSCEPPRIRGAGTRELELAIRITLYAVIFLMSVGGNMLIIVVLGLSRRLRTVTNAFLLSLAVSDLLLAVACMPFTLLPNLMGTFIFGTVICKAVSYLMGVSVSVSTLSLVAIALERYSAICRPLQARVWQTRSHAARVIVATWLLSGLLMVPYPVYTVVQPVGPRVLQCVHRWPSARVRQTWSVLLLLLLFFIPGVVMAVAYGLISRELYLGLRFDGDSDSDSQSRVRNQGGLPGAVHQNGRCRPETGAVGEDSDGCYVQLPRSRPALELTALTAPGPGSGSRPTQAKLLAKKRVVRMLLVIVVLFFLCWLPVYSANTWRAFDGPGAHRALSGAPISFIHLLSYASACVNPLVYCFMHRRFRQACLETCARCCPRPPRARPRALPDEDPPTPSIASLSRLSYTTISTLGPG

[10] = biological target: Mu-type opioid receptor (Cavia porcellus, UniProt P97266); test: Agonist activity at mu opioid receptor by inhibition of muscle contraction in electrically stimulated isolated guinea pig ileum; assay type: functional, tissue-based
Method in brief: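 Longitudinal muscle–myenteric plexus strips from male Hartley guinea pig ileum, 1 g tension, oxygenated Krebs at 37 °C, 15 min equilibration. Stimulated at 0.1 Hz, 0.4 ms, supramaximal voltage. Integrity checked with PL-017 (10 nM). Compound added until maximal inhibition. Inhibition taken as contraction height 1 min before versus 3 min after dosing. IC50 from Hill-equation fit.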

[11] = biological target: T1, Delta-type opioid receptor; test: Displacement of [3H]DPDPE from human delta opioid receptor expressed in HN9.10 cells; assay type: cell-based; method in brief: as §3

Chain of Delta-type opioid receptor (Mus musculus, UniProt P32300) (P32300 whole entry): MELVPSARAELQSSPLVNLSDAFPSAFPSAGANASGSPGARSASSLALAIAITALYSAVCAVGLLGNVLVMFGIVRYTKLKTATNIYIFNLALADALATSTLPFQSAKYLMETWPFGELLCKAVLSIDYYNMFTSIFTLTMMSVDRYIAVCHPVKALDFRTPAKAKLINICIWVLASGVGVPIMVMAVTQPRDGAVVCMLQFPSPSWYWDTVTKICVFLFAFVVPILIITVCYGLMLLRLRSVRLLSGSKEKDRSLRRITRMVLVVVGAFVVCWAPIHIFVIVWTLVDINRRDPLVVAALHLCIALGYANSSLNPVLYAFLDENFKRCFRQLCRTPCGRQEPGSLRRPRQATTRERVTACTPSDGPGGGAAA
T3 sequence (P33535 whole entry): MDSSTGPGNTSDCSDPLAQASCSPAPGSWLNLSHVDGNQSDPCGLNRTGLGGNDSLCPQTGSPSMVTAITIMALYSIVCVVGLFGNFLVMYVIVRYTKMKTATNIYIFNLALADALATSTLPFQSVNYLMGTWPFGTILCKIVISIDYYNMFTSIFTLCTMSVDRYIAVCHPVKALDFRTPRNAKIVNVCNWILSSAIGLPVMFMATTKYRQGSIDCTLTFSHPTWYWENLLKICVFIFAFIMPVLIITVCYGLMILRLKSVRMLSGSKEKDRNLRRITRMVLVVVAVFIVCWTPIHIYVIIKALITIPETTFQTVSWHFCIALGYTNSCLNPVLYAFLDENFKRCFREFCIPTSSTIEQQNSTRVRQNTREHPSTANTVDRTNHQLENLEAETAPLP
Chain of Mu-type opioid receptor (Rattus norvegicus) (P33535 whole entry): as above
T1 sequence (P41143 whole entry): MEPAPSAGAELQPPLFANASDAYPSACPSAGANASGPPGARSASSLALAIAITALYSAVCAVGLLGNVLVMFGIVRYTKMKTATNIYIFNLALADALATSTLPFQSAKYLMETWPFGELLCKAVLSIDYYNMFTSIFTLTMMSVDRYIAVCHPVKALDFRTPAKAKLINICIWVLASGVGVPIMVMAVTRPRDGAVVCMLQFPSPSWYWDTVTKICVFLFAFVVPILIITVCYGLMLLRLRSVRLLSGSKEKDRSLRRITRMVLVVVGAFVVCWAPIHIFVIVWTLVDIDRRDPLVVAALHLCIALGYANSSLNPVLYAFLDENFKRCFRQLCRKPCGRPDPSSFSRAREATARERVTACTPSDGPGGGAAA
Chain of Mu-type opioid receptor (Cavia porcellus, UniProt P97266) (P97266 whole entry): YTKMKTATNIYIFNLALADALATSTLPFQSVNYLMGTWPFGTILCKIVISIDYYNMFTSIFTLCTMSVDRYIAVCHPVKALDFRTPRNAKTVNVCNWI

| Compound | Emax [1] [%] | Activity [2] [%] | Emax [3] [%] | Ki [5] [nM] | IC50 [8] [nM] | IC50 [10] [nM] | Ki [11] [nM] | EC50 [1] [nM] | IC50 [5] [nM] | IC50 [6] [nM] | Ki [6] [nM] | EC50 ([7]; read-out: EC50) [nM] | IC50 [9] [nM] | Ki [9] [nM] | IC50 [11] [nM] | also measured |
| --- | --- | --- | --- | --- | --- | --- | --- | --- | --- | --- | --- | --- | --- | --- | --- | --- |
| CCCC[C@H](NC(=O)[C@H](CC(=O)O)NC(=O)[C@H](Cc1ccccc1)NN[C@@H](Cc1ccccc1)C(=O)NCC(=O)N[C@H](C)C(=O)N[C@@H](Cc1ccc(O)cc1)C(=O)O)C(=O)N[C@H](Cc1cn(C(=O)OC(C)(C)C)c2ccccc12)C(=O)O | 100 | 0 | 170 |  |  |  |  |  |  |  |  |  |  |  |  | Ke [4]: 6.5 nM |
| CC(=O)N[C@@H](Cc1c[nH]c2ccccc12)C(=O)N[C@@H](CCCCNC(=O)Nc1ccccc1Cl)C(=O)N[C@@H](CC(=O)O)C(=O)N(C)[C@@H](Cc1ccccc1)C(=O)NNC(=O)[C@H](Cc1ccccc1)NC(=O)CNC(=O)[C@@H](C)NC(=O)[C@@H](N)Cc1ccc(O)cc1 |  |  |  | 0.92 | 26 | 200 | 0.48 |  |  |  |  |  |  |  |  | EC50 ([1]; cho): 1.3 nM; Log IC50 [5]: -8.67; Ki ([6]; hek293): 1000 nM; Log IC50 ([6]; hek293): -5.99; EC50 ([7]; cho, read-out: EC50): 15 nM; Ki ([9]; hek293): 1700 nM; Log IC50 ([9]; hek293): -5.76; Log IC50 [11]: -8.95 |
| CCCC[C@H](NC(=O)[C@H](N)Cc1c[nH]c2ccccc12)C(=O)N[C@@H](CC(=O)O)C(=O)N[C@@H](Cc1ccccc1)C(=O)NNC(=O)[C@H](Cc1ccccc1)NC(=O)CNC(=O)[C@@H](C)NC(=O)[C@@H](N)Cc1ccc(O)cc1 |  |  |  | 0.51 | 26 | 81 | 1.4 | 9.4 | 1.2 | 10200 | 10000 | 9.6 | 9330 | 9300 | 3.24 | EC50 ([7]; read-out: Log EC50 (converted)): 9.77 nM |
| CCCC[C@H](NC(=O)[C@H](CC(=O)O)NC(=O)[C@H](Cc1ccccc1)NN[C@@H](Cc1ccccc1)C(=O)NCC(=O)N[C@H](C)C(=O)N[C@@H](Cc1ccc(O)cc1)C(=O)O)C(=O)N[C@@H](Cc1cn(C(=O)OC(C)(C)C)c2ccccc12)C(=O)O | 54 | 0 | 83 |  |  |  |  |  |  |  |  |  |  |  |  | Ke [4]: 14 nM |
| CCCC[C@H](NC(=O)[C@H](CC(=O)O)NC(=O)[C@H](Cc1ccccc1)NN[C@@H](Cc1ccccc1)C(=O)NCC(=O)N[C@H](C)C(=O)N[C@@H](Cc1ccc(O)cc1)C(=O)O)C(=O)N[C@H](Cc1cn(C(=O)OC2C3CC4CC(C3)CC2C4)c2ccccc12)C(=O)O (some centres not stated) | 61 | 0 | 60 |  |  |  |  |  |  |  |  |  |  |  |  |  |
| CCCC[C@@H](C(=O)N[C@@H](CC(=O)O)C(=O)N[C@@H](Cc1ccccc1)C(=O)NNC(=O)[C@H](Cc1ccccc1)NC(=O)CNC(=O)[C@@H](C)NC(=O)[C@@H](N)Cc1ccc(O)cc1)N(C)C(=O)[C@@H](Cc1c[nH]c2ccccc12)NC(=O)OC(C)(C)C |  |  |  | 20 | 42 |  | 0.82 | 26 | 47.9 | 1910 | 1900 | 0.64 | 1550 | 1500 | 2 |  |
| CCCC[C@H](NC(=O)[C@H](Cc1c[nH]c2ccccc12)NC(=O)OC(C)(C)C)C(=O)N[C@@H](CC(=O)O)C(=O)N[C@@H](Cc1ccccc1)C(=O)NNC(=O)[C@H](Cc1ccccc1)NC(=O)CNC(=O)[C@@H](C)NC(=O)[C@@H](N)Cc1ccc(O)cc1 |  |  |  | 24 | 230 | 55 | 59 | 27 | 55 | 4070 | 4100 | 9.5 | 3980 | 3800 | 138 |  |
| CCCC[C@H](NC(=O)[C@@H](Cc1c[nH]c2ccccc12)NC(=O)OC12CC3CC(CC(C3)C1)C2)C(=O)N[C@@H](CC(=O)O)C(=O)N[C@@H](Cc1ccccc1)C(=O)NNC(=O)[C@H](Cc1ccccc1)NC(=O)CNC(=O)[C@@H](C)NC(=O)[C@@H](N)Cc1ccc(O)cc1 |  |  |  | 88 | 38 | 640 | 0.23 | 27 | 195 | 851 | 840 | 10 | 562 | 560 | 0.417 |  |
| CCCC[C@H](NC(=O)[C@@H](Cc1c[nH]c2ccccc12)NC(=O)OC1C2CC3CC(C2)CC1C3)C(=O)N[C@@H](CC(=O)O)C(=O)N[C@@H](Cc1ccccc1)C(=O)NNC(=O)[C@H](Cc1ccccc1)NC(=O)CNC(=O)[C@@H](C)NC(=O)[C@@H](N)Cc1ccc(O)cc1 (some centres not stated) |  |  |  | 16 | 84 | 1200 | 3.4 | 5.6 | 37.2 | 575 | 560 | 240 | 933 | 930 | 7.76 |  |
| CCCC[C@H](NC(=O)[C@H](Cc1c[nH]c2ccccc12)NC(C)=O)C(=O)N[C@@H](CC(=O)O)C(=O)N(C)[C@@H](Cc1ccccc1)C(=O)NNC(=O)[C@H](Cc1ccccc1)NC(=O)CNC(=O)[C@@H](C)NC(=O)[C@@H](N)Cc1ccc(O)cc1 |  |  |  | 5.3 | 5.1 | 62 | 5.2 |  |  |  |  |  |  |  |  | EC50 ([1]; cho): 0.53 nM; Log IC50 [5]: -7.96; EC50 ([7]; cho, read-out: EC50): 5.2 nM; Log IC50 [11]: -7.97 |
| CCCC[C@@H](C(=O)N[C@@H](Cc1cn(C(C)=O)c2ccccc12)C(=O)O)N(C(=O)Nc1ccccc1Cl)C(=O)[C@H](CC(=O)O)NC(=O)[C@H](Cc1ccccc1)N(C)N[C@@H](Cc1ccccc1)C(=O)NCC(=O)N[C@H](C)C(=O)N[C@@H](Cc1ccc(O)cc1)C(=O)O | 81 | 0 | 33 |  |  |  |  |  |  |  |  |  |  |  |  | Ke [4]: 150 nM |
| CCCC[C@H](NC(=O)[C@H](Cc1c[nH]c2ccccc12)NC(C)=O)C(=O)N[C@@H](CC(=O)O)C(=O)N[C@@H](Cc1ccccc1)C(=O)NNC(=O)[C@H](Cc1ccccc1)NC(=O)CNC(=O)[C@@H](C)NC(=O)[C@@H](N)Cc1ccc(O)cc1 |  |  |  | 26 | 36 | 28 | 23 | 54 | 61.7 |  |  | 76 | 1320 | 1300 | 53.7 |  |
| CCCC[C@H](NC(=O)[C@@H](Cc1c[nH]c2ccccc12)NC(=O)OC(C)(C)C)C(=O)N[C@@H](CC(=O)O)C(=O)N[C@@H](Cc1ccccc1)C(=O)NNC(=O)[C@H](Cc1ccccc1)NC(=O)CNC(=O)[C@@H](C)NC(=O)[C@@H](N)Cc1ccc(O)cc1 |  |  |  | 31 | 24 | 460 | 45 | 74 | 64.6 | 35500 | > 10000 | 210 | 10000 | > 10000 | 93.3 |  |
